Results published in ChEMBL document CHEMBL3739331, “Synthesis and Bioactivities of Kanamycin B-Derived Cationic Amphiphiles” (J Med Chem, 2015).
In brackets after ≈: the same amount, converted by molar mass. Activity calls are given as the source filed them. The calls are words filed in the database; no cut-off is given here.

What was measured:
Pseudomonas aeruginosa = test: Antibacterial activity against Pseudomonas aeruginosa ATCC 27853 by microdilution method; format: functional
Procedure, shortened: (§1)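 Broth microdilution MIC against the named bacterial strain, reported in μg/mL; each determination run at least in duplicate.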

Candida albicans [1] = test: Antifungal activity against azole-susceptible Candida albicans ATCC MYA-2310 after 48 hrs by microbroth dilution method; format: functional; settings: ATCC MYA-2310, 48 h
Procedure, shortened: (§2)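 Yeast MIC by broth microdilution, run in duplicate. The aminoglycoside compounds are read as MIC-0 (complete inhibition). Azoles are read as MIC-2 (50% inhibition).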

Candida albicans [2] = test: Antifungal activity against azole-resistant Candida albicans ATCC 64124 after 48 hrs by microbroth dilution method; format: functional; settings: ATCC 64124, 48 h; procedure, shortened: as §2
Aspergillus nidulans = test: Antifungal activity against Aspergillus nidulans ATCC 38163 after 48 hrs by microbroth dilution method; format: functional; settings: ATCC 38163, 48 h
Procedure, shortened: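 Filamentous fungus MIC by broth microdilution, run in duplicate. All compounds are read as MIC-0 (complete inhibition).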

[3] = test system: Mycobacterium tuberculosis; test: Activity of Mycobacterium tuberculosis Eis assessed as compound acetylation activity by Ellman's method
Listeria monocytogenes = test: Antibacterial activity against Listeria monocytogenes ATCC 19115 by microdilution method; format: functional; procedure, shortened: as §1
Enterobacter cloacae = test: Antibacterial activity against Enterobacter cloacae ATCC 13047 by microdilution method; format: functional; procedure, shortened: as §1
Enterococcus = test: Antibacterial activity against vancomycin-resistant Enterococcus by microdilution method; format: functional
Procedure, shortened: (§3)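 Broth microdilution MIC, in μg/mL, against a panel of Gram-positive and Gram-negative strains. Run at least in duplicate.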

Acinetobacter baumannii = test: Antibacterial activity against Acinetobacter baumannii ATCC 19606 by microdilution method; format: functional; procedure, shortened: as §1
[4] = test system: Staphylococcus epidermidis; test: Antibacterial activity against Staphylococcus epidermidis ATCC 12228 by microdilution method; format: functional; procedure, shortened: as §1
Candida albicans [5] = test: Antifungal activity against azole-resistant Candida albicans ATCC 90819 after 48 hrs by microbroth dilution method; format: functional; settings: ATCC 90819, 48 h; procedure, shortened: as §2
Staphylococcus aureus [6] = test: Antibacterial activity against Staphylococcus aureus ATCC 29213 by microdilution method; format: functional; procedure, shortened: as §1
Staphylococcus aureus [7] = test: Antibacterial activity against Staphylococcus aureus NRS382 (USA 100) by microdilution method; format: functional; procedure, shortened: as §1
Candida albicans [8] = test: Antifungal activity against azole-resistant Candida albicans ATCC 10231 after 48 hrs by microbroth dilution method; format: functional; settings: ATCC 10231, 48 h; procedure, shortened: as §2
[9] = Activity of AAC(6')-1e/APH(2'')-1a (unknown origin) assessed as compound acetylation activity by Ellman's method
Serratia marcescens = test: Activity of Serratia marcescens AAC(6')-2d assessed as compound acetylation activity by Ellman's method
[10] = test system: Bacillus subtilis subsp. subtilis str. 168; test: Activity of Bacillus subtilis 168 APH(2'')-1a assessed as compound phosphorylation activity by Ellman's method
Candida albicans [11] = test: Antifungal activity against azole-resistant Candida albicans MYA-1003 after 48 hrs by microbroth dilution method; format: functional; settings: MYA-1003, 48 h; procedure, shortened: as §2
Staphylococcus aureus [12] = test: Antibacterial activity against Staphylococcus aureus NRS383 (USA 200) by microdilution method; format: functional; procedure, shortened: as §1
Staphylococcus aureus [13] = test: Antibacterial activity against methicillin-resistant Staphylococcus aureus by microdilution method; format: functional; procedure, shortened: as §3
[14] = test system: Mycobacterium tuberculosis; test: Activity of Mycobacterium tuberculosis AAC(2')-1c assessed as compound acetylation activity by Ellman's method
Staphylococcus aureus [15] = test: Antibacterial activity against Staphylococcus aureus NRS385 (USA 300) by microdilution method; format: functional; procedure, shortened: as §3
[16] = Cytotoxicity against human BEAS2B cells after 24 hrs by resazurin assay; format: cell-based, BEAS-2B
Klebsiella pneumoniae = test: Antibacterial activity against Klebsiella pneumoniae ATCC 27736 by microdilution method; format: functional; procedure, shortened: as §1
Staphylococcus aureus [17] = test: Antibacterial activity against Staphylococcus aureus NRS22 (USA 600) by microdilution method; format: functional; procedure, shortened: as §1
A549 = test: Cytotoxicity against human A549 cells after 24 hrs by resazurin assay; format: cell-based
[18] = Hemolytic activity against mouse RBC at 100 to 500 ug/ml after 60 mins; format: ADME, cell-based; settings: erythrocyte, 1 h
Candida albicans [19] = test: Antifungal activity against azole-resistant Candida albicans MYA-1237 after 48 hrs by microbroth dilution method; format: functional; settings: MYA-1237, 48 h; procedure, shortened: as §2
Escherichia coli = test: Antibacterial activity against Escherichia coli MC1061 by microdilution method; format: functional; procedure, shortened: as §3
[20] = Activity of AAC(3)-4 (unknown origin) assessed as compound acetylation activity by Ellman's method
Salmonella enterica = test: Antibacterial activity against Salmonella enterica ATCC 14028 by microdilution method; format: functional; procedure, shortened: as §1
Bacillus subtilis = test: Antibacterial activity against Bacillus subtilis 168 by microdilution method; format: functional; settings: subsp. subtilis str. 168; procedure, shortened: as §1
Candida albicans [21] = test: Antifungal activity against azole-susceptible Candida albicans ATCC MYA-2876 after 48 hrs by microbroth dilution method; format: functional; settings: ATCC MYA-2876, 48 h; procedure, shortened: as §2
[22] = test system: Mycolicibacterium smegmatis; test: Antibacterial activity against Mycobacterium smegmatis MC2 155 by microdilution method; format: functional; settings: str. MC2 155; procedure, shortened: as §3
Candida albicans [23] = test: Antifungal activity against azole-susceptible Candida albicans ATCC MYA-2310 after 48 hrs in presence of posaconazole by checkerboard microdilution assay; format: functional; settings: ATCC MYA-2310, 48 h
Procedure, shortened: (§4)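 Checkerboard combinations of the aminoglycoside amphiphile with posaconazole against yeast strains, run in duplicate. Each agent's MIC is taken alone and in combination. The fractional inhibitory concentration index (FICI) is calculated to classify the interaction.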

Candida albicans [24] = test: Antifungal activity against azole-resistant Candida albicans ATCC 10231 after 48 hrs in presence of posaconazole by checkerboard microdilution assay; format: functional; settings: ATCC 10231, 48 h; procedure, shortened: as §4
Candida albicans [25] = test: Antifungal activity against azole-resistant Candida albicans ATCC 64124 assessed as cell death after 24 hrs by time-kill assay; format: functional, organism-based
Procedure, shortened: (§5)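 Time-kill assay on C. albicans ATCC 64124 cultures exposed to test compound at 1/2 MIC, MIC and higher concentrations. Amphotericin B at 1 μg/mL and a no-drug culture serve as controls. CFU are counted at intervals over 24 h.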

Candida albicans [26] = test: Antifungal activity against azole-resistant Candida albicans ATCC 90819 after 48 hrs in presence of posaconazole by checkerboard microdilution assay; format: functional; settings: ATCC 90819, 48 h; procedure, shortened: as §4
Candida albicans [27] = test: Antifungal activity against azole-resistant Candida albicans ATCC 64124 at sub-MIC measured over 24 hrs by time-kill assay; format: functional, organism-based; procedure, shortened: as §5
Candida albicans [28] = test: Antifungal activity against azole-resistant Candida albicans ATCC 64124 at MIC measured after 6 hrs by time-kill assay; format: functional; procedure, shortened: as §5
Candida albicans [29] = test: Antifungal activity against azole-susceptible Candida albicans ATCC MYA-2876 after 48 hrs in presence of posaconazole by checkerboard microdilution assay; format: functional; settings: ATCC MYA-2876, 48 h; procedure, shortened: as §4
Candida albicans [30] = test: Antifungal activity against azole-resistant Candida albicans MYA-1237 after 48 hrs in presence of posaconazole by checkerboard microdilution assay; format: functional; settings: MYA-1237, 48 h; procedure, shortened: as §4
Candida albicans [31] = test: Antifungal activity against azole-resistant Candida albicans MYA-1003 after 48 hrs in presence of posaconazole by checkerboard microdilution assay; format: functional; settings: MYA-1003, 48 h; procedure, shortened: as §4
[32] = Hemolytic activity against mouse RBC at 125 ug/ml after 60 mins; format: ADME, cell-based, Erythrocyte; settings: red blood cells, read-out: Activity
Candida albicans [33] = test: Antifungal activity against azole-resistant Candida albicans ATCC 64124 assessed as cell membrane permeabilization at twice the MIC after 1 hr by propidium iodide-staining based fluorescence microscopic analysis (reference value: <2%); format: functional
Candida albicans [34] = test: Antifungal activity against azole-resistant Candida albicans ATCC 64124 assessed as cell membrane permeabilization at 1 times MIC after 1 hr by propidium iodide-staining based fluorescence microscopic analysis (reference value: <2%); format: functional
Candida albicans [35] = test: Antifungal activity against azole-resistant Candida albicans ATCC 64124 after 48 hrs in presence of posaconazole by checkerboard microdilution assay; format: functional; settings: ATCC 64124, 48 h; procedure, shortened: as §4

CCCCCCCCSC[C@@H]1O[C@@H](O[C@@H]2[C@@H](O)[C@H](O[C@@H]3O[C@@H](CN)[C@H](O)[C@@H](O)[C@@H]3N)[C@@H](N)C[C@H]2N)[C@@H](O)[C@H](N)[C@H]1O (stereo in doubt)
MIC (Pseudomonas aeruginosa): 64 µg/mL (≈ 105 µM) | MIC (Candida albicans [1]): > 125 µg/mL | MIC (Candida albicans [2]): > 125 µg/mL | MIC (Aspergillus nidulans): 15.6 µg/mL (≈ 25.5 µM) | Activity [3]: inactive | MIC (Listeria monocytogenes): 8 µg/mL (≈ 13.1 µM) | MIC (Enterobacter cloacae): > 128 µg/mL | MIC (Enterococcus): 128 µg/mL (≈ 209 µM) | MIC (Acinetobacter baumannii): > 128 µg/mL | MIC [4]: > 128 µg/mL | MIC (Candida albicans [5]): > 125 µg/mL | MIC (Staphylococcus aureus [6]): 64 µg/mL (≈ 105 µM) | MIC (Staphylococcus aureus [7]): 128 µg/mL (≈ 209 µM) | MIC (Candida albicans [8]): > 125 µg/mL | Activity [9]: inactive | Activity (Serratia marcescens): inactive | Activity [10]: inactive | MIC (Candida albicans [11]): > 125 µg/mL | MIC (Staphylococcus aureus [12]): 64 µg/mL (≈ 105 µM) | MIC (Staphylococcus aureus [13]): 128 µg/mL (≈ 209 µM) | Activity [14]: inactive | MIC (Staphylococcus aureus [15]): 128 µg/mL (≈ 209 µM) | Activity ([16]; human, beas-2b): Non-toxic | MIC (Klebsiella pneumoniae): > 128 µg/mL | MIC (Staphylococcus aureus [17]): 64 µg/mL (≈ 105 µM) | Activity (A549; human, a549, 24 h): Non-toxic | Activity [18]: Non-toxic | MIC (Candida albicans [19]): > 125 µg/mL | MIC (Escherichia coli): > 128 µg/mL | Activity [20]: inactive | MIC (Salmonella enterica): > 128 µg/mL | MIC (Bacillus subtilis): > 128 µg/mL | MIC (Candida albicans [21]): > 125 µg/mL | MIC [22]: 64 µg/mL (≈ 105 µM)

CCCCCCCCCCCCSC[C@@H]1O[C@@H](O[C@@H]2[C@@H](O)[C@H](O[C@@H]3O[C@@H](CN)[C@H](O)[C@@H](O)[C@@H]3N)[C@@H](N)C[C@H]2N)[C@@H](O)[C@H](N)[C@H]1O (stereo in doubt)
MIC (Pseudomonas aeruginosa): 32 µg/mL (≈ 47.9 µM) | MIC (Candida albicans [1]): 7.8 µg/mL (≈ 11.7 µM) | MIC (Candida albicans [2]): 31.2 µg/mL (≈ 46.7 µM) | MIC (Candida albicans [23]): 1 µg/mL | MIC (Aspergillus nidulans): ≤ 1.95 µg/mL | MIC (Candida albicans [24]): 8 µg/mL | Activity [3]: inactive | MIC (Enterobacter cloacae): > 128 µg/mL | MIC (Enterococcus): 16 µg/mL (≈ 24 µM) | MIC (Acinetobacter baumannii): > 128 µg/mL | MIC [4]: > 128 µg/mL | MIC (Candida albicans [5]): 31.2 µg/mL (≈ 46.7 µM) | Activity (Candida albicans [25]): Active | MIC (Candida albicans [26]): 4 µg/mL | Activity (Candida albicans [27]): Active | LCK (Candida albicans [28]): >=2 | MIC (Candida albicans [29]): 2 µg/mL | MIC (Candida albicans [30]): 2 µg/mL | MIC (Candida albicans [31]): 2 µg/mL | MIC (Candida albicans [8]): 31.2 µg/mL (≈ 46.7 µM) | Activity [9]: inactive | Activity (Serratia marcescens): inactive | Activity [10]: inactive | MIC (Candida albicans [11]): 31.2 µg/mL (≈ 46.7 µM) | hemolysis at 1 h, 125 ug/ml [32]: 40% | MIC (Staphylococcus aureus [13]): 32 µg/mL (≈ 47.9 µM) | Activity [14]: inactive | MIC (Staphylococcus aureus [15]): 16 µg/mL (≈ 24 µM) | IC50 ([16]; Homo sapiens, BEAS-2B): > 125 µg/mL | MIC (Klebsiella pneumoniae): > 128 µg/mL | MIC (Staphylococcus aureus [17]): 16 µg/mL (≈ 24 µM) | Activity (Candida albicans [33]): 44% | IC50 (A549; Homo sapiens, A549, 24 h): > 62.5 µg/mL | MIC (Candida albicans [19]): 31.2 µg/mL (≈ 46.7 µM) | MIC (Escherichia coli): > 128 µg/mL | Activity (Candida albicans [34]): 90% | Activity [20]: inactive | MIC (Salmonella enterica): > 128 µg/mL | MIC (Bacillus subtilis): > 128 µg/mL | MIC (Candida albicans [21]): 31.2 µg/mL (≈ 46.7 µM) | MIC (Candida albicans [35]): 2 µg/mL

C[C@@H]1[C@H](O)[C@@H](C)/C=C/C=C/C=C/C=C/C=C/C=C/C=C/[C@H](O[C@@H]2O[C@H](C)[C@@H](O)[C@H](N)[C@@H]2O)C[C@@H]2O[C@](O)(C[C@@H](O)C[C@@H](O)[C@H](O)CC[C@@H](O)C[C@@H](O)CC(=O)O[C@H]1C)C[C@H](O)[C@H]2C(=O)O [AMPHOTERICIN B]
Activity (Candida albicans [27]): Active | Activity [18]: Toxic
